Here are results for 44 molecules from ChEMBL document CHEMBL4219038, “1-Thiazol-2-yl-N-3-methyl-1H-pyrozole-5-carboxylic acid derivatives as antitumor agents” (Bioorg Med Chem Lett, 2017).

In one assay the test system is BJAB. Put plainly: Antiproliferative activity against human BJAB cells after 4 days. It counts as functional, cell-based.
For assay [1], the system named is HCT-116. Put plainly: Cell cycle arrest in human HCT116 cells assessed as reduction in cell levels at M-phase at 0.001 to 10 uM after 24 hrs by EdU-staining based high content imaging analysis. The format is functional. Put shortly:
(§1)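 HCT-116 cells plated on poly-lysine-coated plates overnight, then treated 24 h with compound (DMSO stock diluted into McCoy's medium with 10% FBS). EdU labelling of newly synthesized DNA, 4% formaldehyde fixation, then high-content imaging in three fluorescent channels for total cell count, DNA content and S-phase cells. Means of three biological replicates, SEM.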

The subject of assay [2] is HCT-116. Put plainly: Cell cycle arrest in human HCT116 cells assessed as accumulation at G0/G1 phase at 0.001 to 10 uM after 24 hrs by EdU-staining based high content imaging analysis. The format is functional. Put shortly:
as §1

For assay [3], the system named is HCT-116. Put plainly: Cell cycle arrest in human HCT116 cells assessed as reduction in cell levels at S/G2 phase at 0.001 to 10 uM after 24 hrs by EdU-staining based high content imaging analysis. The format is functional. Put shortly: as §1
In assay [4] the test system is HCT-116. Put plainly: Cell cycle arrest in human HCT116 cells assessed as reduction in cell levels at S-phase at 0.001 to 10 uM after 24 hrs EdU-staining based high content imaging analysis. The format is functional. Put shortly: as §1
The mark [5] stands for this setting: Homo sapiens, BJAB, 96 h, read-out: EC50.

Active and inactive are the calls of the source. The calls are words filed in the database; no cut-off is given here.

With `COc1ccc(-c2c(C)nn(-c3nc(-c4ccc(Cl)c(Cl)c4)c(SC(C)C)s3)c2C(=O)O)cc1`, in the assay with BJAB (setting [5]), the 50% effective concentration (EC50) (as a rule, the concentration needed to bring the measured effect to its halfway point) was 2.1 µM.

In the case of `Cc1cc(Cl)cc(-c2c(C)nn(-c3nc(-c4ccc(Cl)c(Cl)c4)c(SC(C)C)s3)c2C(=O)O)c1`, the EC50 in the assay with BJAB (setting [5]) stood at 0.663 µM. Same read-out and setting: with `Cc1ccc(-c2c(C)nn(-c3nc(-c4ccc(Cl)c(Cl)c4)c(SC(C)C)s3)c2C(=O)O)cc1` the figure was 3.8 µM; with `CCOc1ncccc1-c1c(C)nn(-c2nc(-c3ccc(Cl)c(Cl)c3)c(SC(C)C)s2)c1C(=O)O`, 11 µM; with `Cc1cccc(-c2c(C)nn(-c3nc(-c4ccc(Cl)c(Cl)c4)c(SC(C)C)s3)c2C(=O)O)c1`, 17 µM. Consider `Cc1cc(-c2c(C)nn(-c3nc(-c4ccc(Cl)c(Cl)c4)c(SC(C)C)s3)c2C(=O)O)cc(C)n1`, for which, in the assay on BJAB (setting [5]), the concentration giving a half-maximal response (EC50) was 0.58 µM.

As to `COc1ccc(C)cc1-c1c(C)nn(-c2nc(-c3ccc(Cl)c(Cl)c3)c(SC(C)C)s2)c1C(=O)O`, the EC50 in the assay with BJAB (setting [5]) worked out at 9.5 µM. On to `Cc1nn(-c2nc(-c3ccc(Cl)c(Cl)c3)c(SC(C)C)s2)c(C(=O)O)c1-c1ccc(C(F)(F)F)cc1`, for which, in the assay on BJAB (setting [5]), the concentration for a half-maximal effect (EC50) is 3.5 µM. On the same count and under the same terms, with `Cc1nn(-c2nc(-c3ccc(Cl)c(Cl)c3)c(SC(C)C)s2)c(C(=O)O)c1-c1cnn(C)c1` the figure was 6.8 µM; with `Cc1nn(-c2nc(-c3ccc(Cl)c(Cl)c3)c(SC(C)C)s2)c(C(=O)O)c1-c1ccccc1`, 3 to 3.4 µM. For `COC(=O)c1c(Cc2ccccc2[N+](=O)[O-])c(C)nn1-c1nc(-c2ccc(Cl)c(Cl)c2)c(SC(C)C)s1`, in the assay with BJAB (setting [5]), the 50% effective concentration (EC50) is 93 µM.

`COc1cc(-c2c(C)nn(-c3nc(-c4ccc(Cl)c(Cl)c4)c(SC(C)C)s3)c2C(=O)O)cc(C(F)(F)F)c1`: the EC50 in the assay with BJAB (setting [5]) was 1.38 µM. For the molecule `CC(=O)Nc1ccc(-c2c(C)nn(-c3nc(-c4ccc(Cl)c(Cl)c4)c(SC(C)C)s3)c2C(=O)O)cc1`, the outcome with HCT-116 [1], in the assay with HCT-116 [2], in the assay with HCT-116 [3] and with HCT-116 [4] was inactive. Besides, the EC50 in the assay with BJAB (setting [5]) is 139 µM.

`Cc1nn(-c2nc(-c3ccc(Cl)c(Cl)c3)c(SC(C)C)s2)c(C(=O)O)c1-c1ccccc1[N+](=O)[O-]`: the EC50 with BJAB (setting [5]) is 4.7 µM. As to `CNc1cc(-c2c(C)nn(-c3nc(-c4ccc(Cl)c(Cl)c4)c(SC(C)C)s3)c2C(=O)O)ccn1`, in the assay on BJAB (setting [5]), the concentration for a half-maximal effect (EC50) came out at 18 µM.

Regarding `Cc1nn(-c2nc(-c3cccnc3)c(SC(C)C)s2)c(C(=O)O)c1-c1cc(Cl)cc(Cl)c1`, the EC50 entry in the assay on BJAB (bjab) is “Not Active”. As for `Cc1nn(-c2nc(-c3ccc(Cl)c(Cl)c3)c(SC(C)C)s2)c(C(=O)O)c1-c1cncnc1`, the concentration for a half-maximal effect (EC50) in the assay with BJAB (setting [5]) turned out to be 22 µM. On to `Cc1nn(-c2nc(-c3ccc(Cl)c(Cl)c3)c(SC(C)C)s2)c(C(=O)O)c1-c1ccccc1Cl`, for which, in the assay on BJAB (setting [5]), the EC50 worked out at 13.1 µM. In the case of `Cc1nn(-c2nc(-c3ccc(Cl)c(Cl)c3)c(SC(C)C)s2)c(C(=O)O)c1-c1cccnc1`, in the assay with BJAB (setting [5]), the 50% effective concentration (EC50) was 12 µM. For `COc1cc(C#N)cc(-c2c(C)nn(-c3nc(-c4ccc(Cl)c(Cl)c4)c(SC(C)C)s3)c2C(=O)O)c1`, the EC50 with BJAB (setting [5]) was found to be 5.2 µM. On the same count and under the same terms, with `Cc1ccccc1-c1c(C)nn(-c2nc(-c3ccc(Cl)c(Cl)c3)c(SC(C)C)s2)c1C(=O)O` the figure was 5.5 µM; with `Cc1nn(-c2nc(-c3ccc(Cl)c(Cl)c3)c(SC(C)C)s2)c(C(=O)O)c1-c1cncc(C#N)c1`, 20 µM; with `CCSc1sc(-n2nc(C)c(Cc3ccccc3[N+](=O)[O-])c2C(=O)OC)nc1-c1ccc(Cl)c(Cl)c1`, 106 µM.

For the molecule `Cc1cc(C)cc(-c2c(C)nn(-c3nc(-c4ccc(Cl)c(Cl)c4)c(SC(C)C)s3)c2C(=O)O)c1`, in the assay on BJAB (setting [5]), the EC50 amounted to 2.7 µM. Consider `Cc1nn(-c2nc(-c3ccc(Cl)c(Cl)c3)c(SC(C)C)s2)c(C(=O)O)c1-c1ccccc1C(F)(F)F`, for which, in the assay with BJAB (setting [5]), the concentration for a half-maximal effect (EC50) amounted to 5.2 µM. On to `COc1cc(Cl)cc(-c2c(C)nn(-c3nc(-c4ccc(Cl)c(Cl)c4)c(SC(C)C)s3)c2C(=O)O)c1`, for which, in the assay on BJAB (setting [5]), the EC50 is 0.76 µM. Take `Cc1nn(-c2nc(-c3ccc(Cl)c(Cl)c3)c(SC(C)C)s2)c(C(=O)O)c1-c1cnccn1`: the concentration for a half-maximal effect (EC50) in the assay on BJAB (setting [5]) was found to be 14 µM. For the same molecule, the result in the assay on HCT-116 [4] was Active. With `Cc1nn(-c2nc(-c3ccc(Cl)c(Cl)c3)c(SC(C)C)s2)c(C(=O)O)c1-c1cc(C#N)cc(C(F)(F)F)c1`, in the assay with BJAB (setting [5]), the half-maximal effective concentration (EC50) stood at 3.6 µM.

In the case of `Cc1nn(-c2nc(-c3ccc(Cl)c(Cl)c3)c(SC(C)C)s2)c(C(=O)O)c1-c1ccncc1`, the 50% effective concentration (EC50) with BJAB (setting [5]) was 5.9 µM. Regarding `COc1cncc(-c2c(C)nn(-c3nc(-c4ccc(Cl)c(Cl)c4)c(SC(C)C)s3)c2C(=O)O)c1`, the EC50 with BJAB (setting [5]) was found to be 21 µM. Turning to `Cc1nn(-c2nc(-c3ccc(Cl)c(Cl)c3)c(SC(C)C)s2)c(C(=O)O)c1Cc1ccccc1[N+](=O)[O-]`, the half-maximal effective concentration (EC50) in the assay with BJAB (setting [5]) was found to be 20 µM. Regarding `Cc1nn(-c2nc(-c3ccc(Cl)c(Cl)c3)c(SC(C)C)s2)c(C(=O)O)c1-c1cccc(F)c1`, in the assay with BJAB (setting [5]), the EC50 was found to be 0.9 µM. Turning to `Cc1cc(C#N)cc(-c2c(C)nn(-c3nc(-c4ccc(Cl)c(Cl)c4)c(SC(C)C)s3)c2C(=O)O)c1`, the EC50 in the assay with BJAB (setting [5]) was 4.8 µM. Turning to `COc1cccc(-c2c(C)nn(-c3nc(-c4ccc(Cl)c(Cl)c4)c(SC(C)C)s3)c2C(=O)O)c1`, the EC50 in the assay with BJAB (setting [5]) was 14 µM.

In the case of `O=C(O)/C(Cc1ccccc1[N+](=O)[O-])=N\Nc1nc(-c2ccc(Cl)c(Cl)c2)cs1`, the half-inhibitory concentration (IC50) – broadly, the concentration that inhibits the measured activity by half – in the assay with BJAB (Homo sapiens, BJAB, 96 h) turned out to be 20 µM. For `Cc1nn(-c2nc(-c3ccc(Cl)c(Cl)c3)c(SC(C)C)s2)c(C(=O)O)c1-c1cc(C(F)(F)F)cc(C(F)(F)F)c1`, the EC50 in the assay on BJAB (setting [5]) amounted to 1.8 µM. For the molecule `Cc1nn(-c2nc(-c3ccc(Cl)c(Cl)c3)c(SC(C)C)s2)c(C(=O)O)c1-c1cccc(Cl)c1`, the concentration for a half-maximal effect (EC50) with BJAB (setting [5]) stood at 13.6 µM. Same read-out and setting: with `Cc1nn(-c2nc(-c3ccc(Cl)c(Cl)c3)c(SC(C)C)s2)c(C(=O)O)c1-c1cccc(Cl)c1C` the figure was 5.1 µM; with `CCSc1sc(-n2nc(C)c(Cc3ccccc3[N+](=O)[O-])c2C(=O)O)nc1-c1ccc(Cl)c(Cl)c1`, 59 µM. The same measure, in the same setting: as for `Cc1nn(-c2nc(-c3ccc(Cl)c(Cl)c3)c(SC(C)C)s2)c(C(=O)O)c1-c1cccc(C(F)(F)F)c1`, the figure is 22 µM; as for `Cc1nn(-c2nc(-c3ccc(Cl)c(Cl)c3)c(SC(C)C)s2)c(C(=O)O)c1-c1ccc(Cl)cc1`, 2.5 µM.

With `COc1ccccc1-c1c(C)nn(-c2nc(-c3ccc(Cl)c(Cl)c3)c(SC(C)C)s2)c1C(=O)O`, in the assay on BJAB (setting [5]), the concentration for a half-maximal effect (EC50) is 14.7 µM. Same read-out and setting: as for `COC(=O)c1c(Cc2ccccc2[N+](=O)[O-])c(C)nn1-c1nc(-c2ccc(Cl)c(Cl)c2)cs1`, the figure is 377 µM. As for `Cc1nn(-c2nc(-c3ccc4nccn4c3)c(SC(C)C)s2)c(C(=O)O)c1-c1cc(Cl)cc(Cl)c1`, the EC50 entry in the assay with BJAB (bjab) is recorded as “Not Active”.
